Assay results gathered from unrelated publications.
Matrix: plasma

Compound | test system | conditions | AUC(0-inf) [ng·h/mL]
CCCCC[C@H](O)CC[C@@H]1[C@H]2Cc3cccc(OCC(=O)O)c3C[C@H]2C[C@H]1O | human | inhaled, 36 µg, single dose, healthy volunteers | 0.7
C=C(F)C(=O)N1CCN(c2nc(OC[C@@H]3CCCN3C)nc3c2CCN(c2cccc4cccc(Cl)c24)C3)C[C@@H]1CC#N | human | oral, 600 mg, single dose, fasted | 37100
COC(=O)N[C@@H](C)CNc1nccc(-c2cn(C(C)C)nc2-c2cc(Cl)cc(NS(C)(=O)=O)c2F)n1 | human | oral, 50 mg, single dose | 1880
CC(C)(O)c1ccccc1-c1ccc2[nH]c(/C=C/c3ccc(C(F)(F)F)cc3)nc2c1 | male human | oral, 15 mg, single dose, fasted | 5190
CS(=O)(=O)CCC#N | human | oral, 300 mg, single dose, fasted | 327000
FC(F)(F)c1ccc(CNc2ccc(Cc3c[nH]c4ncc(Cl)cc34)cn2)cn1 | male human | oral, 400 mg, single dose, healthy volunteers | 61300
CCc1cnn2c(NCc3ccc[n+]([O-])c3)cc(N3CCCC[C@H]3CCO)nc12 | human | intravenous, 9 mg/m², patients | 796
CCCOc1ccc([C@H]2CNC(=O)N2c2ccc3[nH]cnc3c2)cc1 | human | oral, 200 mg, single dose, fed, healthy volunteers | 2310
CCc1nc2c(C)cc(N3CCN(CC(=O)N4CC(O)C4)CC3)cn2c1N(C)c1nc(-c2ccc(F)cc2)c(C#N)s1 | human | oral, 60 mg, single dose, fed, healthy volunteers | 2400
CC(C)n1cc(C#N)c2cc(-n3cc(C(=O)O)cn3)ccc21 | human | oral, 200 mg, single dose, fed | 44300
CO[C@H]1/C=C\C=C(/C)C(=O)NC2=CC(=O)C(NCCN(C)C)=C(C[C@@H](C)C[C@H](OC)[C@H](O)[C@@H](C)/C=C(\C)[C@@H]1OC(N)=O)C2=O | human | intravenous, 12 mg/m², patients, infusion | 1220
COc1ccc([C@@H]2CN(C(=O)[C@@H](O)CO)C[C@@]2(C)[C@@H](C)O)cc1OC1CN(c2ccc(C)cn2)C1 | human | oral, 0.5 mg, single dose, healthy volunteers | 211
O=C(/C=C/c1cccc(S(=O)(=O)Nc2ccccc2)c1)NO | human | intravenous, 1900 mg/m², patients | 72800
CN(C)CCCNC(=O)/C(=C/CCCCC(=O)NO)COc1cccc2ccccc12 | human | intravenous, 187.5 mg/m², single dose | 30700
CC(C)(Sc1ccncc1-c1ccc(C#N)c2ccccc12)C(=O)O | male human | oral, 5 mg, single dose, fasted, healthy volunteers | 121
O=C(Nc1c(Cl)cncc1Cl)c1ccc(OC(F)F)c(OCC2CC2)c1 | human | oral, 0.5 mg, single dose, fasted | 65.1
Nc1ccc(-c2nc([C@H]3CCc4cc(-c5cc(Cl)ccc5-n5cnnn5)cc(=O)n43)c(F)[nH]2)c(F)n1 | human | oral, 80 mg, single dose, fasted | 17500
CO[C@H]1CC[C@H](N2C(=O)CNc3ncc(-c4ccc(C(C)(C)O)nc4)nc32)CC1 | human | oral, 60 mg, patients | 2070
C[C@@]1(c2cc(NC(=O)c3ccc(C#N)cn3)ccc2F)C=CSC(N)=N1 | human | oral, 30 mg, single dose | 2550
Cn1cc(-c2ccc(S(=O)(=O)[C@@H]3C[C@@H](C(=O)NC4(C#N)CC4)N(C(=O)C4(C(F)(F)F)CC4)C3)c(C(F)(F)F)c2)cn1 | human | oral, 100 mg, single dose, fed | 12600
CC(C)[C@](O)(c1ccc2cc(OC(F)F)c(OC(F)F)cc2c1)c1c[nH]nn1 | female human | oral, 450 mg, single dose | 31100
COc1ccc(-n2nc(C(N)=O)c3c2C(=O)N(c2ccc(N4CCCCC4=O)cc2)CC3)cc1 | male human | oral, 50 mg, single dose | 4740
